7 molecules from ChEMBL document CHEMBL4024800, “α-Amino-β-carboxymuconate-ε-semialdehyde Decarboxylase (ACMSD) Inhibitors as Novel Modulators of De Novo Nicotinamide Adenine Dinucleotide (NAD+) Biosynthesis” (J Med Chem, 2018) can be followed below.

In brackets after ≈: the same amount, converted by molar mass.

The target of data set [1] is 2-amino-3-carboxymuconate-6-semialdehyde decarboxylase (Homo sapiens, UniProt Q8TDX5). As to the kind of experiment: Inhibition of human ACMSD expressed in Pichia pastoris using ACMS as substrate by coupled spectrophotometric assay. The method in brief: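 Recombinant enzyme purified from Pichia pastoris; ACMS substrate generated in a pre-assay mix from 10 μM 3-hydroxyanthranilic acid by Ralstonia metallidurans 3-hydroxyanthranilate 3,4-dioxygenase, formation monitored at 360 nm. Enzyme and compound then added together; activity from initial rate of absorbance decrease minus a no-enzyme control. Serial dilutions, 1.0% DMSO throughout. IC50 from concentration–response curves, mean ± SD of three independent experiments.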

The nature of data set [2]: AUClast in mouse kidney at 5 mg/kg, po measured up to 8 hrs post dose. Type of data set: ADME, organism-based. The arrangement: time < 8 hr, dose 5 mg/kg, route oral. The method in brief:
(§1)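 Mice dosed orally at 5 mg/kg in 0.5% (w/v) HPMC in water with 5% (v/v) DMSO; blood, liver and kidney concentrations followed to 8 h. AUC0–8h given in h·ng/mL; parameters reported as means.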

A short description of data set [3]: AUClast in mouse liver at 5 mg/kg, po measured up to 8 hrs post dose. Further details: dose 5 mg/kg, time < 8 hr, route oral; call rule not given here. The class given is ADME, organism-based. The gist of the method: as §1
Data set [4] is described as follows: Cytotoxicity against mouse AML-12 cells assessed as reduction in cell viability after 4 hrs by celltiter-glo assay. The class given is cell-based. Particulars: aml-12, 4 h. The method in brief:
(§2)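 HepG2 or AML12 cells, 5 × 10^3 per well, exposed to compound for 4 h at 37 °C. Viability read as ATP by CellTiter-Glo luminescence; tamoxifen control.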

Data set [5] deals with T1, Nuclear receptor subfamily 1 group I member 2 (Homo sapiens, UniProt O75469).
T1 sequence (O75469 whole entry): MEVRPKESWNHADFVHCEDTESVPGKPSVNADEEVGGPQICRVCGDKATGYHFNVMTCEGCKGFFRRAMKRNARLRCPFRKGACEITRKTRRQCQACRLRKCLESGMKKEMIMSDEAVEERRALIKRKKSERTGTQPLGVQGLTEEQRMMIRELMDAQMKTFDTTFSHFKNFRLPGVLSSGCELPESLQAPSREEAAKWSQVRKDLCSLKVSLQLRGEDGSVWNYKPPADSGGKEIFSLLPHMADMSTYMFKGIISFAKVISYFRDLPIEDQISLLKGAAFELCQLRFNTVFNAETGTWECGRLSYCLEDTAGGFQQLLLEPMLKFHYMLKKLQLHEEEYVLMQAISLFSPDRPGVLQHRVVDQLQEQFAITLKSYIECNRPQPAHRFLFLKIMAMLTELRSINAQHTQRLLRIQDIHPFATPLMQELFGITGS
Description: Activity at PXR (unknown origin). The method in brief:
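Eight-point serial dilutions tested in an in-house AlphaScreen-based nuclear receptor panel; activity derived from nonlinear regression curves.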

Data set [6] can be described thus: Drug uptake in mouse central nervous system at 5 mg/kg, po in presence of P-gp inhibitor Elacridar. The class given is ADME, organism-based. Particulars: in vivo.
Data set [7] in a line: Apparent passive permeability from apical to basolateral side in MDCK2-MDR1 cells at 3 uM after 90 mins by LC-MS/MS analysis. Type of data set: ADME, cell-based, Canis lupus familiaris. Particulars: dog, MDCK-MDR1. The method in brief: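 MDCKII-MDR1 monolayers, HBSS transport medium pH 7.4; compound 3 μM for 90 min, run with and without a P-gp inhibitor, n = 3. Quantified by LC-MS/MS as analyte/internal-standard peak-area ratio; monolayer integrity checked with Lucifer yellow. Papp given in nm/sec, A>B.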

Data set [8] is described as follows: Oral bioavailability in CD1 mouse at 5 mg/kg measured up to 8 hrs after dose. The class given is ADME, organism-based. The conditions noted are these: in vivo. The method in brief:
as §1

Data set [9] addresses Voltage-gated inwardly rectifying potassium channel KCNH2 (Homo sapiens, UniProt Q12809). Description: Displacement of red fluorescent channel ligand tracer from human ERG expressed in CHO cell membranes. The method in brief: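 Fluorescence polarisation kit: membranes from CHO cells stably expressing hERG, with a red fluorescent high-affinity tracer; competitors detected by tracer displacement, seen as lowered polarisation. Final DMSO 1%; E-4031 reference.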

Data set [10] is described as follows: Half life in CD1 mouse at 0.5 mg/kg, iv measured up to 24 hrs post dose. The class given is ADME, organism-based. The conditions noted are these: in vivo. The method in brief:
(§3)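 Mice given 0.5 mg/kg IV in saline containing 5% (v/v) DMSO and 20% (v/v) PEG400; blood pharmacokinetic parameters reported as means.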

Data set [11] is described as follows: AUClast in CD1 mouse at 0.5 mg/kg, iv measured up to 24 hrs post dose. Particulars: in vivo. Further details: dose 0.5 mg/kg, time < 24 hr, route intravenous. Type of data set: ADME, organism-based. The method in brief:
as §3

Data set [12] in a line: Cmax in CD1 mouse at 5 mg/kg, po measured up to 8 hrs after dose. The arrangement: dose 5 mg/kg, route oral. Particulars: in vivo. The class given is ADME, organism-based. The method in brief:
as §1

Data set [13] is described as follows: Volume of distribution at steady state in CD1 mouse at 0.5 mg/kg, iv measured up to 24 hrs post dose. Type of data set: ADME, organism-based. The conditions noted are these: in vivo, read-out: Vdss. The gist of the method:
as §3

Data set [14] in a line: AUClast in mouse blood at 5 mg/kg, po measured up to 8 hrs post dose. Type of data set: ADME, organism-based. Further details: time < 8 hr, dose 5 mg/kg, route oral. The gist of the method:
as §1

Data set [15] is described as follows: Drug uptake in mouse central nervous system at 5 mg/kg, po. The class given is ADME, organism-based. The conditions noted are these: in vivo.
Data set [16] in a line: Tmax in CD1 mouse at 5 mg/kg, po measured up to 8 hrs post dose. Particulars: in vivo. The class given is ADME, organism-based. The method in brief: as §1
In another data set the test system is HepG2. As to the kind of experiment: Cytotoxicity against human HepG2 cells assessed as reduction in cell viability after 4 hrs by celltiter-glo assay. The conditions noted are these: hepg2, 4 h. Type of data set: cell-based. The method in brief:
as §2
Background: In ATP-based viability assays light output follows the ATP content of the culture.

Another data set concerns the target Cytochrome P450 2C19 (Homo sapiens, UniProt P33261). As to the kind of experiment: Inhibition of recombinant human CYP2C19 expressed in baculosomes expression system using fluorogenic-BOMCC as substrate by fluorescent homogeneous assay. The class given is ADME. The gist of the method:
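Recombinant CYP baculosomes with fluorogenic substrates, at concentrations below their Km; homogeneous fluorescence read-out, run in triplicate. IC50 classes: <1 μM potent, 1–10 μM moderate, >10 μM weak or none.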

A short description of data set [17]: Solubility of compound in PBS buffer at pH 7.4 after 24 hrs by UV/vis-spectroscopic analysis. Type of data set: physicochemical. The gist of the method: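 Compound in PBS pH 7.4 with 1% DMSO mixed, incubated 24 h and vacuum-filtered; filtrate read by UV/vis and relative solubility calculated from summed readings against a standard. Reported in mg/mL.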
Data set [18] can be described thus: Clearance in CD1 mouse at 0.5 mg/kg, iv measured up to 24 hrs post dose. Type of data set: ADME, organism-based. The conditions noted are these: in vivo. The gist of the method: as §3

Sequence of 2-amino-3-carboxymuconate-6-semialdehyde decarboxylase (Q8TDX5 whole entry): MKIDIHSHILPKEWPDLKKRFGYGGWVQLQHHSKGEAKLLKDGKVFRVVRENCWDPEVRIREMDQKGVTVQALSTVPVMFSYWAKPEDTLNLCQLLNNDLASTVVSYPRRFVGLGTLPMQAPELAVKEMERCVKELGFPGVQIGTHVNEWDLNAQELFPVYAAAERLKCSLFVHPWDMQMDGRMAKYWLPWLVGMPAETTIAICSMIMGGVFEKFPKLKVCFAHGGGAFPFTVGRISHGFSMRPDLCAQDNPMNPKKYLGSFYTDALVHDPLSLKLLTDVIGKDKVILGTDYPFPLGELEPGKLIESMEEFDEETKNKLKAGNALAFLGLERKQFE
Sequence of Voltage-gated inwardly rectifying potassium channel KCNH2 (Q12809 whole entry): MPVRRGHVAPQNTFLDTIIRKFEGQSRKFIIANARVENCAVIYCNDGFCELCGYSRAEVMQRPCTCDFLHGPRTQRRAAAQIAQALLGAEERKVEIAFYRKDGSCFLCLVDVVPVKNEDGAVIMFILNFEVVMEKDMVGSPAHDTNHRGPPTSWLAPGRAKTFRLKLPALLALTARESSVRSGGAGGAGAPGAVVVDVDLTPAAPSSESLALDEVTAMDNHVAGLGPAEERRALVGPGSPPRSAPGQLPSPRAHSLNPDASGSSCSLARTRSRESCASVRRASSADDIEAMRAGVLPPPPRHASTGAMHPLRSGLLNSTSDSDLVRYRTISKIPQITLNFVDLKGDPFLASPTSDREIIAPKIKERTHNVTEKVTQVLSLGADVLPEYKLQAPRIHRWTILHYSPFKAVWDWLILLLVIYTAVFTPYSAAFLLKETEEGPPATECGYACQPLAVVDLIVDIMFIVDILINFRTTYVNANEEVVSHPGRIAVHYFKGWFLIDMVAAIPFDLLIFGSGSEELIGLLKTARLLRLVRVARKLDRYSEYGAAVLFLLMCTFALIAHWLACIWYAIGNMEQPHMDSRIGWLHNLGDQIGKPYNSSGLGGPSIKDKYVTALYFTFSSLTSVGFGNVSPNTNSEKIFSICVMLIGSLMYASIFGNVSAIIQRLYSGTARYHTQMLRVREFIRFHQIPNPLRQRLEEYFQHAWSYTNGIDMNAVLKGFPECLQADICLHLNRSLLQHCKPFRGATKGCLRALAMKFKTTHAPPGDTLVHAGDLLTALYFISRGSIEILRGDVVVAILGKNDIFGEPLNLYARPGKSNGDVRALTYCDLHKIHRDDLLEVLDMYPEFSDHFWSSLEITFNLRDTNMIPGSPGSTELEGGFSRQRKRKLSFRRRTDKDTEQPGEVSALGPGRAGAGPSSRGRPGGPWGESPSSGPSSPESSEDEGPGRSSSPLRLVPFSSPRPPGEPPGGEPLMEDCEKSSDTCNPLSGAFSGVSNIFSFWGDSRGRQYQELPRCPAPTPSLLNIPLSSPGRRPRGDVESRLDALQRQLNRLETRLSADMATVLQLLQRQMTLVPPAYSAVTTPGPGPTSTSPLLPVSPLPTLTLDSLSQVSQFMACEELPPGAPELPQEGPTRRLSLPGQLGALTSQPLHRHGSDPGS
Sequence of Cytochrome P450 2C19 (P33261 whole entry): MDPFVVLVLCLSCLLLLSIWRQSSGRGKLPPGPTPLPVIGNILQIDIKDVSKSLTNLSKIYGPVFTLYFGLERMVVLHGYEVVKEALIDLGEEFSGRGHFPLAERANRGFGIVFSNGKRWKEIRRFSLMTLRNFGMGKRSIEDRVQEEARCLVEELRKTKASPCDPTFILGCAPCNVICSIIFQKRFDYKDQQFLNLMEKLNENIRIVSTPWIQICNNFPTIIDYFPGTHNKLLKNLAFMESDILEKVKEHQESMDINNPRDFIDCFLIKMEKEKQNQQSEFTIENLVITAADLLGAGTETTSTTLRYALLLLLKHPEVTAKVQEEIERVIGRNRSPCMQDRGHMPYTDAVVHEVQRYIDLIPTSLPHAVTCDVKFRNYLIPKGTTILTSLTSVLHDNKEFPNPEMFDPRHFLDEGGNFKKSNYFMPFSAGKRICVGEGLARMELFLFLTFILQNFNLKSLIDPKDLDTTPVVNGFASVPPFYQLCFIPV

Broadly, the IC50 is the midpoint of a concentration-inhibition curve. `N#Cc1c(-c2cccs2)nc(SCc2cccc(-c3noc(C(F)(F)F)n3)c2)[nH]c1=O` had an IC50 in [1] of 3350 nM.

In turn, `O=C(O)c1cccc(CSc2nc(-c3ccccc3)c(Br)c(=O)[nH]2)c1` registered an IC50 in data set [1] of 99 nM.

Take `O=C(O)c1cccc(CSc2nc(-c3ccccc3)c(Cl)c(=O)[nH]2)c1`: in data set [1], the IC50 was 151 nM.

The molecule `N#Cc1c(-c2cccs2)nc(SCc2cccc(C(=O)NO)c2)[nH]c1=O` had an IC50 in data set [1] of 1750 nM.

In [1], `Cc1nc(SCc2cccc(C(=O)O)c2)[nH]c(=O)c1C#N` displayed an IC50 of 1900 nM.

Usually AUC(0-t) stands for the area under the concentration-time curve up to a stated or last time point. Read a low AUC(0-t) as less exposure. The Papp A→B is how fast a substance crosses the layer from the apical side. By bioavailability is commonly meant dose-corrected exposure relative to a reference, in per cent. The low end stands for little systemic uptake, the high end for much systemic uptake. In general, half-life refers to the time in which the quantity being followed falls by half. A lower half-life goes with rapid decline. By Cmax is commonly meant the maximum level reached in the sampled fluid or tissue. In general, Tmax refers to the time at which the peak concentration occurs. A word on the solubility: it is the concentration that dissolves in the medium under given conditions. Read a high solubility as a readily soluble substance. As a reminder, the clearance is a measure of how efficiently the substance is removed, as volume per time. Read a high clearance as a high capacity for elimination. `N#Cc1c(-c2cccs2)nc(SCc2cccc(-c3nn[nH]n3)c2)[nH]c1=O`: the area under the curve AUC(0-t) at 8 h in data set [2] is 2830 ng·h/mL; in data set [3], 4290 ng·h/mL; in [14] it was 1620 ng·h/mL. Further, the figures for the Activity entry (in [4]; in [5]; in the data set with HepG2) were “Non-Toxic”, “Not Active” and “Non-Toxic”, respectively. The Drug uptake result in data set [6] and in data set [15] was “Not Active” each time. Further, the Papp A→B at 1.5 h, 3 µM in data set [7] worked out at 0.584 ×10⁻⁶ cm/s. Besides, the bioavailability in [8] is 2.3%. Also, the 50% inhibitory concentration (IC50) is 3 nM in [1] and 100 nM at Cytochrome P450 2C19. Besides, in data set [9], the “inhibition (INH)” value is “Not Active”. For the same molecule, in data set [10], the half-life is 4.02 h. Further, the AUC(0-t) at 24 h in [11] stood at 6900 ng·h/mL. This molecule also returned a Cmax in [12] of 255 ng/mL. The Vd in [13] came out at 0.306 L/kg. For the same molecule, the Tmax in data set [16] was 2 h. For the same molecule, in [17], the concentration in solution (solubility at 24 h) came to 1000 µg/mL (≈ 2540 µM). In data set [18], the clearance came to 1.2 mL/min/kg.

`N#Cc1c(-c2ccccc2)nc(SCc2ccccc2)[nH]c1=O`: in [1], the midpoint of inhibition, the IC50, lay at 4450 nM.
